What was measured:
Gallus gallus [1] = organism: Gallus gallus; experiment: (§1) Hypocholesterolemic activity in 6-week old male mormocholesterolemic chickens using experiment 3; type: functional
Summary of the method: (§2)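 Male chickens, 6 weeks old. Test compound mixed at 50 ppm into a corn-soybean control diet; controls get the diet alone. After the feeding period, birds are fasted 36 h and refed 48 h before sacrifice. Serum total, LDL and HDL cholesterol (mg/100 mL) and triglycerides measured; expressed as mean ± SD and percent of control, n = 6–12 per group.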

Gallus gallus [2] = organism: Gallus gallus; experiment: as §1; type: functional; remark: listed apart in the source
Summary of the method: (§3)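 Six-week-old male chickens fed corn-soybean control diet with test compound at 50 ppm. Birds fasted 36 h, then refed 48 h before sacrifice. Serum total, LDL and HDL cholesterol and triglycerides measured (mg/100 mL), HDL/total ratio computed. Means ± SD, n = 6–12 per group, also as % of control. Significance p < 0.01 within each study.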

HepG2 = experiment: In vitro inhibition of cholesterol biosynthesis in Hep G2 cells; type: functional, Homo sapiens; parameters: concentration or dose not given beside the values
Summary of the method: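 HepG2 human hepatoma cells incubated 4 h with compound at 10 μM, DMSO vehicle controls. Mean % inhibition vs controls, SD ≤ ±10%, n ≥ 8.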

Gallus gallus [3] = organism: Gallus gallus; experiment: Ratio of HDL/total cholesterol value; type: functional; summary of the method: as §3
[4] = Compound oxidation potential using cyclic voltametry; type: ADME
[5] = molecular target: T1, 3-hydroxy-3-methylglutaryl-coenzyme A reductase (Homo sapiens) (UniProt P04035); experiment: In vitro suppression of HMG-CoA reductase (HMGR) in Hep G2 cells; type: cell-based; parameters: concentration or dose not given beside the values; conditions: HepG2, concentration not given here
T1 sequence (whole entry): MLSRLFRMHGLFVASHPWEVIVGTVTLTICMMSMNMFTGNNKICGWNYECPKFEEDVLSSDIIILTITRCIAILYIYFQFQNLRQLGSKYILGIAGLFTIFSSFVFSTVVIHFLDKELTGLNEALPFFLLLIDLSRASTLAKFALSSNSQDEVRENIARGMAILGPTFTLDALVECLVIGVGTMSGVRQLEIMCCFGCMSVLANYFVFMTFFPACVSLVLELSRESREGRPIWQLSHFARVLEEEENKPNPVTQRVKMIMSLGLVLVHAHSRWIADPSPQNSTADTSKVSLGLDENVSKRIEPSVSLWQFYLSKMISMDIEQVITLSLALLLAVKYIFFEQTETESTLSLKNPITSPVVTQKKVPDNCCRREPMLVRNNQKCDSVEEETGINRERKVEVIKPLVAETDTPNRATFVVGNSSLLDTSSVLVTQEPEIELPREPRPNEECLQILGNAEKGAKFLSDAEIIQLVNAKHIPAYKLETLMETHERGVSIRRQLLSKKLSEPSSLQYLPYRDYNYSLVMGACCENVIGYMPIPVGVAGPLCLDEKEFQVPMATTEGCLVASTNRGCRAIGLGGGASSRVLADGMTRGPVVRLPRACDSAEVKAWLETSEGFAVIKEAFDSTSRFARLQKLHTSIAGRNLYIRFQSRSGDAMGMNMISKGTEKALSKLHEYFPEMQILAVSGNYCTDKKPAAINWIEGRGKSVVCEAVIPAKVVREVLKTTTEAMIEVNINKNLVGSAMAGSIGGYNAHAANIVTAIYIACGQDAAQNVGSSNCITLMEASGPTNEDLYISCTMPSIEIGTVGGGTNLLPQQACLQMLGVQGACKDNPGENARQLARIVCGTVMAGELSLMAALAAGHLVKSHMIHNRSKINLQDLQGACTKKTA
Summary of the method: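 HepG2 cells treated 4 h with compound at 10 μM, DMSO vehicle controls. HMG-CoA reductase activity assayed in microsomal fraction isolated at end of incubation. Mean % suppression vs controls, SD ≤ ±10%, n ≥ 8.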

[6] = LDL oxidation assay as spectrophotometric determination of TBARS; type: functional
Summary of the method: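 LDL (0.5 mg/mL protein stock) in saline/20 mM HEPES with drug in ethanol, oxidised by CuSO4 (4 × 10⁻⁴ M stock), 37 °C, 5 h, in duplicate. Stopped with EDTA; TCA/TBA added, boiled 30 min, A535 read. Malonaldehyde equivalents from tetramethoxypropane standard curve. IC50 = concentration inhibiting 50% TBARS vs ethanol controls.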

Gallus gallus [7] = organism: Gallus gallus; experiment: (§4) Hypocholesterolemic activity in 6-week old male mormocholesterolemic chickens using experiment 4; type: functional; summary of the method: as §2
Gallus gallus [8] = organism: Gallus gallus; experiment: as §4; type: functional; summary of the method: as §3; remark: listed apart in the source
Gallus gallus [9] = organism: Gallus gallus; experiment: (§5) Hypocholesterolemic activity in 6-week old male mormocholesterolemic chickens using experiment 1; type: functional; summary of the method: as §2
Gallus gallus [10] = organism: Gallus gallus; experiment: as §5; type: functional; summary of the method: as §3; remark: listed apart in the source

Potential [4] | inhibition [5] [%] | SMILES | Inhibition (HepG2) [%] | further results
 |  | CC(C)=CCC/C(C)=C/CC/C(C)=C/CCC1(C)CCc2cc(O)cc(C#N)c2O1 (stereo unspecified) | 63 | LDL cholesterol (Gallus gallus [1]): 54 mg 100ml-1; HDL cholesterol (Gallus gallus [2]): 94 mg 100ml-1; Total cholesterol (Gallus gallus [2]): 151 mg 100ml-1; Triglycerides (Gallus gallus [2]): 83 mg 100ml-1; Ratio (Gallus gallus [3]): 0.62
1.27 |  | CC(C)=CCC/C(C)=C/CC/C(C)=C/CCC1(C)CCc2c(O)cccc2O1 (stereo unspecified) | 62 | 
 |  | COc1cc2c(c(C)c1C)OC(C)(CC/C=C(\C)CC/C=C(\C)CCC=C(C)C)CC2 (stereo unspecified) | 0 | 
1.21 | 33 | CC(C)=CCC/C(C)=C/CC/C(C)=C/CCC1(C)CCc2cc(O)c(F)cc2O1 (stereo unspecified) | 60 | IC50 [6]: 3 µM
 |  | CC(C)=CCC/C(C)=C/CC/C(C)=C/CCC1Oc2c(cc(O)c(C)c2C)C(=O)/C1=N\O (stereo unspecified) | 84 | 
 | 45 | CC(C)=CCC/C(C)=C/CC/C=C\CCC1(C)CCc2cc(O)c(C)c(C)c2O1 (stereo unspecified) | 81 | 
 |  | CC(=O)Oc1cc2c(c(C)c1C)OC(CC/C=C(\C)CC/C=C(\C)CCC=C(C)C)CC2 (stereo unspecified) |  | LDL cholesterol (Gallus gallus [7]): 44 mg 100ml-1; HDL cholesterol (Gallus gallus [8]): 87 mg 100ml-1; Total cholesterol (Gallus gallus [8]): 139 mg 100ml-1; Triglycerides (Gallus gallus [8]): 67 mg 100ml-1; Ratio (Gallus gallus [3]): 0.63
0.96 |  | CC(C)=CCC/C(C)=C/CC/C(C)=C/CCC1(C)CC(O)c2cc(O)c(C)c(C)c2O1 (stereo unspecified) | 56 | 
 |  | CC(C)=CCC/C(C)=C/CC/C(C)=C/CCc1cc(=O)c2cc(O)c(C)c(C)c2o1 | 71 | 
 | 46 | CC(C)=CCC/C(C)=C/CCC#CCCC1(C)CCc2cc(O)c(C)c(C)c2O1 (stereo unspecified) | 81 | 
1.06 | 40 | CC(C)=CCC/C(C)=C/CC/C(C)=C/CCC1(C)CCc2c(cc(C)c(O)c2C)O1 (stereo unspecified) | 42 | IC50 [6]: > 10 µM
 |  | CC(C)=CCC/C(C)=C/CC/C=C/CCC1(C)CCc2cc(O)c(C)c(C)c2O1 (stereo unspecified) | 68 | 
 |  | C/C(=C\CCC1(C)CCc2cc(O)c(F)cc2O1)CO (stereo unspecified) | 15 | IC50 [6]: > 10 µM
1.2 |  | CC(C)=CCC/C(C)=C/CC/C(C)=C/CCc1oc2c(C)c(C)c(O)cc2c(=O)c1O | 61 | 
0.92 |  | CC(C)=CCC/C(C)=C/CC/C(C)=C/CCC1(C)C=Cc2cc(O)c(C)c(C)c2O1 (stereo unspecified) | 69 | 
 |  | CCCCC/C=C/C/C=C/CCCCCCCC1(C)CCc2cc(O)c(C)c(C)c2O1 (stereo unspecified) | 17 | 
 |  | CC(C)=CCC/C(C)=C/CC/C(C)=C/CCC1(C)CCc2cc(C)c(C)cc2O1 (stereo unspecified) | 33 | 

SMILES | Potential [4] | inhibition [5] [%] | Inhibition (HepG2) [%] | further results
CC(C)=CCC/C(C)=C/CCC1(C)CCc2cc(O)ccc2O1 (stereo unspecified) |  | 52 | 48 | LDL cholesterol (Gallus gallus [7]): 33 mg 100ml-1; HDL cholesterol (Gallus gallus [8]): 93 mg 100ml-1; Total cholesterol (Gallus gallus [8]): 130 mg 100ml-1; Triglycerides (Gallus gallus [8]): 73 mg 100ml-1; IC50 [6]: 2 µM; Ratio (Gallus gallus [3]): 0.72
CC(C)=CCC/C(C)=C/CC/C(C)=C/CCC1(C)CC(=O)c2cc(O)c(C)c(C)c2O1 (stereo unspecified) | 1.2 | 16 | 93 | LDL cholesterol (Gallus gallus [9]): 36 mg 100ml-1; HDL cholesterol (Gallus gallus [10]): 108 mg 100ml-1; Total cholesterol (Gallus gallus [10]): 133 mg 100ml-1; Triglycerides (Gallus gallus [10]): 64 mg 100ml-1; IC50 [6]: 2 µM; Ratio (Gallus gallus [3]): 0.81

From ChEMBL document CHEMBL1127811, “Inhibitors of cholesterol biosynthesis. 2. Hypocholesterolemic and antioxidant activities of benzopyran and tetrahydronaphthalene analogues of the tocotrienols” (J Med Chem, 1994)
